We go through seven compounds from ChEMBL document CHEMBL1133514, “Activation mechanisms of nucleoside phosphoramidate prodrugs” (J Med Chem, 2000).

Series [1] in a line: Rate constants determined using 31P NMR Kinetics experiments at 37 degrees Centigrade. The class given is ADME. The procedure, abridged:
(§1)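 Compound (0.015-0.076 mmol) dissolved in about 90 µL CH3CN or THF, then diluted to 0.50 mL with 0.1-0.4 M cacodylate or acetate buffer; pH 7.4 target (7.0-8.0 accepted), 37 °C. Monitored by 31P NMR every 2.5 min for 30 min, then every 5 min; relative peak areas fitted by least squares to first-order kinetics to give rate constants and t1/2.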

A short description of series [2]: Half-life period for the compound was determined. The class given is ADME. The procedure, abridged: as §1

In the case of `Cc1cn([C@H]2C[C@H](O)[C@@H](COP(=O)(O)N(C)CCBr)O2)c(=O)[nH]c1=O`, the K in series [1] stood at 0.2 min⁻¹. Moreover, the half-life (usually how long it takes for the measured level to halve) in series [2] came out at 3.4 min.

As to `COP(=O)(OCC1CCCO1)N(C)CCO` (centres undefined), the K in series [1] is 0.43 min⁻¹. In series [2], this compound displayed a half-life of 1.6 min.

`O=P(O)(OCC1CCCO1)On1nnc2ccccc21` (centres undefined) showed a K in series [1] of 0.011 min⁻¹. This compound showed a half-life in series [2] of 61 min.

In series [1], `CN(CCBr)P(=O)(OCC1CCCO1)On1nnc2ccccc21` (centres undefined) returned a K of 0.094 min⁻¹. This compound also displayed a half-life in series [2] of 7.4 min.

Consider `Cc1cn([C@H]2C[C@H](O)[C@@H](COP(=O)(O)On3nnc4ccccc43)O2)c(=O)[nH]c1=O`, for which the K in series [1] is 0.0042 min⁻¹. Besides, in series [2], the half-life is 164 min.

As to `CCN(CC)CC.Cc1cn([C@H]2C[C@H](O)[C@@H](COP(=O)(O)N(C)CCBr)O2)c(=O)[nH]c1=O`, the K in series [1] stood at 0.19 min⁻¹. Besides, the half-life in series [2] stood at 3.7 min.

`Cc1cn([C@H]2C[C@H](O)[C@@H](COP(=O)(On3nnc4ccccc43)N(C)CCBr)O2)c(=O)[nH]c1=O` (some centres undefined): in series [1], the K is 0.15 min⁻¹. Besides, the half-life in series [2] was 4.7 min.
